In ChEMBL document CHEMBL2177038 (J Med Chem, 2012):
pEC50, pKi: −log10 of the molar value.

How the values were obtained:
Cannabinoid receptor 2 [1] = target: T1, Cannabinoid receptor 2 (Homo sapiens, UniProt P34972); test: Inverse agonist activity at human CB2 receptor expressed in CHO cells assessed as increase in forskolin-induced cAMP accumulation incubated for 45 mins by TR-FRET method based LANCE cAMP assay; format: functional, cell-based
Cannabinoid receptor 2 [2] = target: T1, Cannabinoid receptor 2; test: Displacement of [3H]CP55940 from human CB2 receptor expressed in CHO cells incubated for 1 hr; format: cell-based
Cannabinoid receptor 1 = Cannabinoid receptor 1 (Homo sapiens, UniProt P21554); test: biochemical; format: cell-based, CHO
Cannabinoid receptor 1, sequence (P21554 whole entry): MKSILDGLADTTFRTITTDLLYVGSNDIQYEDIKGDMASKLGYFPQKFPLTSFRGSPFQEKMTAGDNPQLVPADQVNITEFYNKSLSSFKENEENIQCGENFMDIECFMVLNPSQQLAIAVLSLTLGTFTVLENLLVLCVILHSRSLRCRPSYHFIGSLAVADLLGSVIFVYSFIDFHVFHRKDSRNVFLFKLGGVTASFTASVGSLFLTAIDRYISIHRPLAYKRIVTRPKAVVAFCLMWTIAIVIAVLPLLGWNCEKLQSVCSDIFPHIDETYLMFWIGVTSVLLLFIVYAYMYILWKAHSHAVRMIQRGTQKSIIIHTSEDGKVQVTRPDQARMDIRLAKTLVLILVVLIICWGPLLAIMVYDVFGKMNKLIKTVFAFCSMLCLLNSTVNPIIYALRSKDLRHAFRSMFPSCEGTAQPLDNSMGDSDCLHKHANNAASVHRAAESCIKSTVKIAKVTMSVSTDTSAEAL

Homo sapiens = species: Homo sapiens; test: Selectivity index, ratio of Ki for human CB1 receptor to KI for human CB2 receptor
Bone marrow cell [3] = test: Inhibition of osteoclastogenesis in human mononuclear bone marrow cells incubated for 3 weeks at 37 degC by osteoclast formation assay; format: functional, cell-based
Procedure, shortened: (§1)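 Nonadherent human marrow mononuclear cells from healthy donors, 2×10^5 per well, in MEM with 20% horse serum, 10 ng/mL M-CSF and 25 ng/mL RANKL (legend states RANKL 50 ng/mL). Compounds present throughout, with drug-containing half-medium changes twice weekly; 3 weeks at 37 °C, 5% CO2. 23c6 antibody stain; 23c6+ cells with ≥3 nuclei counted; triplicate, mean ± SD.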

PBMC = test: Toxicity against human PBMC assessed effect on cell viability at 1 to 10 uM incubated for 72 hrs by trypan blue dye exclusion method; format: cell-based
Procedure, shortened: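 PBMC from healthy medication-free donors, isolated on Ficoll-Hypaque, washed in ice-cold PBS. Cells held in medium with 10% inactivated FBS and 2 mM glutamine (5×10^5/mL; legend 10^5 cells/well). Compounds come from a 50 mM DMSO stock, final DMSO 0.02%, exposure 72 h. Viability read by trypan blue exclusion; three assays, mean ± SD.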

Bone marrow cell [4] = test: Inhibition of osteoclastogenesis in human mononuclear bone marrow cells at 0.1 uM incubated for 3 weeks at 37 degC by osteoclast formation assay; format: functional; details: 504 h; procedure, shortened: as §1
Bone marrow cell [5] = test: Inhibition of osteoclastogenesis in human mononuclear bone marrow cells at 10 uM incubated for 3 weeks at 37 degC by osteoclast formation assay; format: functional; details: 504 h; procedure, shortened: as §1
Bone marrow cell [6] = test: Inhibition of osteoclastogenesis in human mononuclear bone marrow cells at 1 uM incubated for 3 weeks at 37 degC by osteoclast formation assay; format: functional; details: 504 h; procedure, shortened: as §1

T1 sequence (P34972 whole entry): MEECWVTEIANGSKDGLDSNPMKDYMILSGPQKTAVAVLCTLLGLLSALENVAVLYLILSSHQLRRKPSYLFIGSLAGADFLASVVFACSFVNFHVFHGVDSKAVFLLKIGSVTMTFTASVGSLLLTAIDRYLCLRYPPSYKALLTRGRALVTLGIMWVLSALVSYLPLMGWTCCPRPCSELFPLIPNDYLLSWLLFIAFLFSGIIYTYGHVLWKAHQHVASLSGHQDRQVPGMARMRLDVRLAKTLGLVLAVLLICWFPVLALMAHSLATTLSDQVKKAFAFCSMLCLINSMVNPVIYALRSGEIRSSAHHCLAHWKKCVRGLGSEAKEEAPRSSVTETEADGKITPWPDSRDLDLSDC

Row | pKi (Cannabinoid receptor 2 [2]) | pKi (Cannabinoid receptor 1) | Ratio Ki (Homo sapiens) | SMILES | other results
1 | 7.66 | < 4.70 | – | CCCN(CCC)c1ccc(C(NC(=O)Cc2ccccc2)NC(=O)Cc2ccccc2)cc1 | pEC50 (Cannabinoid receptor 2 [1]): 7.55
2 | – | < 4.70 | – | O=C(Cc1ccccc1)NC(CCc1ccccc1)NC(=O)Cc1ccccc1 | –
3 | – | < 4.70 | > 34 | O=C(Cc1ccccc1)NC(NC(=O)Cc1ccccc1)c1ccc(N2CCCCC2)cc1 | –
4 | – | < 4.70 | – | CC(C)Oc1ccc(C(NC(=O)Cc2ccccc2)NC(=O)Cc2ccccc2)cc1 | inhibition (Bone marrow cell [3]): Dose-dependent effect; Activity (PBMC): Non-toxic
5 | – | < 4.70 | > 26 | CN(C)c1ccc(C(NC(=O)Cc2ccccc2)NC(=O)Cc2ccccc2)cc1 | inhibition (Bone marrow cell [3]): Dose-dependent effect; pEC50 (Cannabinoid receptor 2 [1]): 6.80; Activity (PBMC): Non-toxic
6 | 6.78 | < 4.70 | > 119 | CCN(CC)c1ccc(C(NC(=O)/C=C/c2ccccc2)NC(=O)/C=C/c2ccccc2)cc1 | –
7 | 7.15 | < 4.70 | > 281 | O=C(Cc1ccccc1)NC(NC(=O)Cc1ccccc1)c1ccc(N2CCCC2)cc1 | pEC50 (Cannabinoid receptor 2 [1]): 7.77
8 | – | < 4.70 | > 127 | O=C(Cc1ccc(Cl)cc1)NC(NC(=O)Cc1ccc(Cl)cc1)c1ccccc1C(F)(F)F | –
9 | < 4.70 | – | – | O=C(Cc1ccc(C(F)(F)F)cc1)NC(NC(=O)Cc1ccc(C(F)(F)F)cc1)c1ccc(F)cc1 | –
10 | < 4.70 | – | – | O=C(Cc1ccc(Cl)cc1)NC(NC(=O)Cc1ccc(Cl)cc1)c1ccc(F)cc1 | –
11 | – | < 4.70 | > 90 | CCCCN(CCCC)c1ccc(C(NC(=O)Cc2ccccc2)NC(=O)Cc2ccccc2)cc1 | –
12 | – | < 4.70 | > 43 | Cc1ccc(C(NC(=O)Cc2ccc(Cl)cc2)NC(=O)Cc2ccc(Cl)cc2)cc1 | –
13 | – | < 4.70 | – | CCN(CC)c1ccc(C(NC(=O)C(C)C)NC(=O)C(C)C)cc1 | –
14 | < 4.70 | – | – | COc1ccc(C(NC(=O)Cc2ccc(C(F)(F)F)cc2)NC(=O)Cc2ccc(C(F)(F)F)cc2)cc1 | –
15 | – | < 4.70 | – | CCCCCCCCCC(=O)NC(NC(=O)CCCCCCCCC)c1ccc(N(CC)CC)cc1 | –
16 | – | – | – | Cc1ccc(Cn2nc(C(=O)NC3C4(C)CCC(C4)C3(C)C)cc2-c2ccc(Cl)c(C)c2)cc1 (centres undefined) | inhibition (Bone marrow cell [3]): Dose-dependent effect
17 | – | < 4.70 | – | CCCCCC(NC(=O)Cc1ccccc1)NC(=O)Cc1ccccc1 | –
18 | – | < 4.70 | > 65 | COc1ccc(C(NC(=O)Cc2ccc(Cl)cc2)NC(=O)Cc2ccc(Cl)cc2)cc1 | –
19 | – | < 4.70 | > 26 | COc1ccc(C(NC(=O)Cc2ccccc2)NC(=O)Cc2ccccc2)cc1 | –
20 | < 4.70 | < 4.70 | – | O=C(Cc1ccccc1)NC(Cc1ccccc1)NC(=O)Cc1ccccc1 | –
21 | – | < 4.70 | – | O=C(Cc1ccccc1)NC(/C=C/c1ccccc1)NC(=O)Cc1ccccc1 | –

Row | pKi (Cannabinoid receptor 2 [2]) | pKi (Cannabinoid receptor 1) | Ratio Ki (Homo sapiens) | SMILES | other results
22 | – | < 4.70 | – | CCN(CC)c1ccc(C(NC(=O)C(C)(C)C)NC(=O)C(C)(C)C)cc1 | –
23 | < 4.70 | – | – | Cc1ccc(C(NC(=O)Cc2ccc(C(F)(F)F)cc2)NC(=O)Cc2ccc(C(F)(F)F)cc2)cc1 | –
24 | – | < 4.70 | > 109 | CCCCC(=O)NC(NC(=O)CCCC)c1ccc(N(CC)CC)cc1 | –
25 | – | – | – | Cc1ccc(Cn2nc(C(=O)N[C@@H]3C(C)(C)[C@@H]4CC[C@@]3(C)C4)cc2-c2ccc(Cl)c(C)c2)cc1 [SR-144528] | Activity (PBMC): Non-toxic
26 | 6.69 | < 4.70 | > 99 | O=C(Cc1ccccc1)NC(NC(=O)Cc1ccccc1)c1ccc(N(Cc2ccccc2)Cc2ccccc2)cc1 | –
27 | – | < 4.70 | > 130 | O=C(Cc1ccc(Cl)cc1)NC(NC(=O)Cc1ccc(Cl)cc1)c1ccc(Cl)cc1 | –
28 | 4.90 | – | – | Nc1ccc(C(NC(=O)Cc2ccccc2)NC(=O)Cc2ccccc2)cc1 | –
29 | < 4.70 | – | – | O=C(Cc1ccccc1)NC(NC(=O)Cc1ccccc1)c1ccc([N+](=O)[O-])cc1 | –
30 | – | < 4.70 | > 34 | O=C(Cc1ccccc1)NC(NC(=O)Cc1ccccc1)c1ccc(C(F)(F)F)cc1 | –
31 | – | < 4.70 | > 800 | CCCCCC(=O)NC(NC(=O)CCCCC)c1ccc(N(CC)CC)cc1 | pEC50 (Cannabinoid receptor 2 [1]): 7.87
32 | – | < 4.70 | > 29 | CCN(CC)c1ccc(C(NC(=O)c2ccccc2)NC(=O)c2ccccc2)cc1 | –
33 | < 4.70 | – | – | O=C(Cc1ccc(Cl)cc1)NC(NC(=O)Cc1ccc(Cl)cc1)c1ccccc1 | –
34 | – | < 4.70 | > 136 | CCCCCCCC(=O)NC(NC(=O)CCCCCCC)c1ccc(N(CC)CC)cc1 | –
35 | < 4.70 | – | – | O=C(Cc1ccc(Cl)cc1)NC(NC(=O)Cc1ccc(Cl)cc1)c1ccc([N+](=O)[O-])cc1 | –
36 | – | < 4.70 | > 313 | CCN(CC)c1ccc(C(NC(=O)Cc2ccccc2)NC(=O)Cc2ccccc2)cc1 | inhibition (Bone marrow cell [3]): Dose-dependent effect; inhibition at 0.1 µM (Bone marrow cell [4]): 72%; pEC50 (Cannabinoid receptor 2 [1]): 8.24; inhibition at 10 µM (Bone marrow cell [5]): 84%; Activity (PBMC): Non-toxic; inhibition at 1 µM (Bone marrow cell [6]): 79%
37 | – | < 4.70 | > 198 | O=C(Cc1ccc(Cl)cc1)NC(NC(=O)Cc1ccc(Cl)cc1)c1ccc(C(F)(F)F)cc1 | –
38 | – | < 4.70 | – | CC(C)c1ccc(C(NC(=O)Cc2ccccc2)NC(=O)Cc2ccccc2)cc1 | inhibition (Bone marrow cell [3]): Dose-dependent effect; pEC50 (Cannabinoid receptor 2 [1]): 8.39; Activity (PBMC): Non-toxic
39 | < 4.70 | – | – | O=C(Cc1ccc(C(F)(F)F)cc1)NC(NC(=O)Cc1ccc(C(F)(F)F)cc1)c1ccc(Cl)cc1 | –
40 | < 4.70 | – | – | O=C(Cc1ccc(C(F)(F)F)cc1)NC(NC(=O)Cc1ccc(C(F)(F)F)cc1)c1ccccc1F | –
41 | 6.67 | < 4.70 | – | CCN(CC)c1ccc(C(NC(=O)CCc2ccccc2)NC(=O)CCc2ccccc2)cc1 | –

Row | SMILES | pKi (Cannabinoid receptor 2 [2]) | pKi (Cannabinoid receptor 1) | Ratio Ki (Homo sapiens) | other results
42 | O=C(Cc1ccc(C(F)(F)F)cc1)NC(NC(=O)Cc1ccc(C(F)(F)F)cc1)c1ccc(C(F)(F)F)cc1 | < 4.70 | – | – | –
43 | O=C(Cc1ccc(C(F)(F)F)cc1)NC(NC(=O)Cc1ccc(C(F)(F)F)cc1)c1ccccc1 | < 4.70 | – | – | –
